{"source": "paper PMC4263960", "about": "(Pediatric blood & cancer, 2013)", "key": {"CHLA-258 cell line": {"system": "CHLA-258 cell line", "assay": "DIMSCAN in vitro cytotoxicity testing, CHLA-258", "type": "cell-based", "summary_of_the_method": "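Test compound incubated with cells of a 24-line pediatric cancer panel for 96 h at 0.1 nM to 1 μM, then assessed by DIMSCAN. Relative IC50 (rIC50) derived per line. Panel comparison value is the panel rIC50 divided by the rIC50 of each cell line.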"}, "[1]": {"system": "OS-17 osteosarcoma xenograft", "assay": "PPTP in vivo xenograft testing, OS-17", "set-up": "species or system mice"}, "[2]": {"system": "CHLA-79 neuroblastoma xenograft", "assay": "PPTP in vivo xenograft testing, CHLA-79", "set-up": "species or system mice"}, "[3]": {"system": "ALL-7 ALL B-precursor xenograft", "assay": "PPTP in vivo xenograft testing, ALL-7", "set-up": "species or system mice"}, "[4]": {"assay": "Human pharmacokinetics of eribulin", "type": "in vivo, humans", "settings": "plasma, intravenous, 1.4 mg/m2"}, "[5]": {"system": "OS-1 osteosarcoma xenograft", "assay": "PPTP in vivo xenograft testing, OS-1", "set-up": "species or system mice"}, "[6]": {"system": "NB-SD neuroblastoma xenograft", "assay": "PPTP in vivo xenograft testing, NB-SD", "set-up": "species or system mice"}, "[7]": {"settings": "1 mg/kg IP Q4Dx3 repeated at Day 21"}}, "data": [{"smiles": "C=C1C[C@@H]2CC[C@@]34C[C@H]5O[C@H]6[C@@H](O3)[C@H]3O[C@H](CC[C@@H]3O[C@H]6[C@H]5O4)CC(=O)C[C@@H]3[C@@H](OC)[C@@H](C[C@H](O)CN)O[C@H]3C[C@H]3O[C@@H](CC[C@@H]1O2)C[C@@H](C)C3=C", "note": "[Eribulin]", "values": [{"measurement": "IC50", "setting": "CHLA-258 cell line; 96 h, read-out: rIC50", "value": 0.5, "unit": "nM"}, {"measurement": "Panel rIC50/Line rIC50", "setting": "CHLA-258 cell line; CHLA-258", "value": 0.54}, {"measurement": "Relative in/out%", "setting": "CHLA-258 cell line; CHLA-258", "value": "−84", "unit": "%"}, {"measurement": "Ymin % (observed)", "setting": "CHLA-258 cell line; CHLA-258", "value": 6.29, "unit": "%"}, {"measurement": "EFS activity", "setting": "[1]; 1 mg/kg IP", "value": "High (High activity requires: (a) an EFS T/C >2; (b) a significant difference in EFS distributions, and (c) a net reduction in median tumor volume for animals in the treated group at the end of treatment as compared to at treatment initiation)"}, {"measurement": "Response activity", "setting": "[1]; 1 mg/kg IP", "value": "High (A high level of activity is indicated by a score of 6 or more)"}, {"measurement": "T/C volume activity", "setting": "[1]; 1 mg/kg IP", "value": "Int (Intermediate activity = T/C ≤0.45 but >0.15)"}, {"measurement": "EFS T/C", "setting": "[1]; [7]", "value": ">2.3"}, {"measurement": "Median final RTV (CD45%)", "setting": "[1]; [7]", "value": 0.5}, {"measurement": "Tumor volume T/C", "setting": "[1]; 1 mg/kg IP, Day 21 or earlier", "value": 0.25}, {"measurement": "EFS activity", "setting": "[2]; 1 mg/kg IP", "value": "Low (Low activity = EFS T/C <2)"}, {"measurement": "Response activity", "setting": "[2]; 1 mg/kg IP", "value": "Int (intermediate activity by a score of ≥2 but <6)"}, {"measurement": "T/C volume activity", "setting": "[2]; 1 mg/kg IP", "value": "Low (Low activity = T/C >0.45)"}, {"measurement": "EFS T/C", "setting": "[2]; [7]", "value": 1.9}, {"measurement": "Median final RTV (CD45%)", "setting": "[2]; [7]", "value": ">4"}, {"measurement": "Time to event", "setting": "[2]; [7]", "value": 13.0}, {"measurement": "Tumor volume T/C", "setting": "[2]; 1 mg/kg IP, Day 21 or earlier", "value": 0.71}, {"measurement": "EFS activity", "setting": "[3]; 1.5 mg/kg IP", "value": "Int (Intermediate activity = criteria (a) and (b) above, but not having a net reduction in median tumor volume for treated animals at the end of the study)"}, {"measurement": "Response activity", "setting": "[3]; 1.5 mg/kg IP", "value": "High (A high level of activity is indicated by a score of 6 or more)"}, {"measurement": "EFS T/C", "setting": "[3]; 1.5 mg/kg IP Q4Dx3 repeated at Day 21", "value": ">4.4"}, {"measurement": "Median final RTV (CD45%)", "setting": "[3]; CD45%, 1.5 mg/kg IP", "value": 3.0, "unit": "%"}, {"measurement": "AUC", "setting": "[4]", "value": 1580, "unit": "ng·h/mL"}, {"measurement": "Response activity", "setting": "[5]; 1 mg/kg IP", "value": "High (A high level of activity is indicated by a score of 6 or more)"}, {"measurement": "T/C volume activity", "setting": "[5]; 1 mg/kg IP", "value": "Low (Low activity = T/C >0.45)"}, {"measurement": "EFS T/C", "setting": "[5]; [7]", "value": ">1.5"}, {"measurement": "Median final RTV (CD45%)", "setting": "[5]; [7]", "value": 0.4}, {"measurement": "Tumor volume T/C", "setting": "[5]; 1 mg/kg IP, Day 21 or earlier", "value": 0.64}, {"measurement": "EFS activity", "setting": "[6]; 1 mg/kg IP", "value": "Int (Intermediate activity = criteria (a) and (b) above, but not having a net reduction in median tumor volume for treated animals at the end of the study)"}, {"measurement": "Response activity", "setting": "[6]; 1 mg/kg IP", "value": "Int (intermediate activity by a score of ≥2 but <6)"}, {"measurement": "T/C volume activity", "setting": "[6]; 1 mg/kg IP", "value": "Low (Low activity = T/C >0.45)"}, {"measurement": "EFS T/C", "setting": "[6]; [7]", "value": 2.4}, {"measurement": "Median final RTV (CD45%)", "setting": "[6]; [7]", "value": ">4"}, {"measurement": "Time to event", "setting": "[6]; [7]", "value": 17.5}, {"measurement": "Tumor volume T/C", "setting": "[6]; 1 mg/kg IP, Day 21 or earlier", "value": 0.53}]}]}
